Measurements reported in ChEMBL document CHEMBL4004822, “Thienopyrimidinone Based Sirtuin-2 (SIRT2)-Selective Inhibitors Bind in the Ligand Induced Selectivity Pocket” (J Med Chem, 2017).

Target: T1, NAD-dependent protein deacetylase sirtuin-2 (Homo sapiens) (UniProt Q8IXJ6)
T1 sequence (whole entry): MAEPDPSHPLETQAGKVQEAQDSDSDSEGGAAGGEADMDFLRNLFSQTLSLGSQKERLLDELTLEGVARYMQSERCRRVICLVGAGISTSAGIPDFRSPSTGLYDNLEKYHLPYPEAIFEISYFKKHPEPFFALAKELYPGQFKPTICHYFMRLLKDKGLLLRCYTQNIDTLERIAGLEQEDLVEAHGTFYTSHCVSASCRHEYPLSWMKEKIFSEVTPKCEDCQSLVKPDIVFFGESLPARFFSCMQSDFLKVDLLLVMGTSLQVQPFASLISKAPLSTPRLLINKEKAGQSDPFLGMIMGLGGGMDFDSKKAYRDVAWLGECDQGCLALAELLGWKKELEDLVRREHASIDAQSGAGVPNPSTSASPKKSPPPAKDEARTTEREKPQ
Experiment: Inhibition of recombinant human C-terminal His-tagged SIRT2 (50 to 389 end residues) expressed in Escherichia coli at 10 uM using p53 derived (379 to 382 residues) fluorogenic peptide substrate RHKK(Ac)-AMC preincubated for 10 mins followed by substrate addition in presence of NAD+ by fluorescence assay relative to control
Procedure, shortened: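 Two-step fluorogenic assay with p53 379–382 RHKK(Ac)-AMC. Compound (from 10 mM DMSO stock) preincubated ~10 min with human SIRT before substrate addition. Developer then releases fluorophore, read at ex 360/em 460 nm.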

Structure (SMILES) | inhibition
COc1cccc(CNC2CCc3c(sc4ncn(Cc5cccc6ccccc56)c(=O)c34)C2)c1 (stereo not drawn) | 59%
COc1ccc(CNC2CCc3c(sc4ncn(Cc5cccc(OC)c5)c(=O)c34)C2)cc1 (stereo not drawn) | 71%
O=c1c2c3c(sc2ncn1Cc1ccc2ccccc2c1)CC(NCc1ccccc1Cl)CC3 (stereo not drawn) | 43%
N#Cc1ccc(CNC2CCc3c(sc4ncn(Cc5cccc(-c6ccccc6)c5)c(=O)c34)C2)cc1 (stereo not drawn) | 75%
COc1ccc2ccccc2c1Cn1cnc2sc3c(c2c1=O)CCC(NCc1cccc(Cl)c1)C3 (stereo not drawn) | 50%
O=c1c2c3c(sc2ncn1Cc1cccc2ccccc12)CC(NCc1cccc(Cl)c1)CC3 (stereo not drawn) | 60%
COc1ccc(Cn2cnc3sc4c(c3c2=O)CCC(NCCN2CCOCC2)C4)c2ccccc12 (stereo not drawn) | 76%
COc1ccccc1NC1CCc2c(sc3ncn(Cc4ccc5ccccc5c4)c(=O)c23)C1 (stereo not drawn) | 36%
COc1ccc(CNC2CCc3c(sc4ncn(Cc5ccccc5)c(=O)c34)C2)cc1 (stereo not drawn) | 45%
O=c1c2c3c(sc2ncn1Cc1ccc2ccccc2c1)CC(NCc1cccc(F)c1)CC3 (stereo not drawn) | 56%
COc1ccccc1NC1CCc2c(sc3ncn(Cc4cccc5cccnc45)c(=O)c23)C1 (stereo not drawn) | 69%
COc1cccc(Cn2cnc3sc4c(c3c2=O)CCC(NCc2c(C)nn(C)c2C)C4)c1 (stereo not drawn) | 14%
COCCNC1CCc2c(sc3ncn(Cc4ccc5ccccc5c4)c(=O)c23)C1 (stereo not drawn) | 45%
COc1ccccc1CCNC1CCc2c(sc3ncn(Cc4c(OC)ccc5ccccc45)c(=O)c23)C1 (stereo not drawn) | 65%
COc1cccc(Cn2cnc3sc4c(c3c2=O)CCC(NCc2ccncc2)C4)c1 (stereo not drawn) | 59%
O=c1c2c3c(sc2ncn1Cc1ccc2ccccc2c1)CC(NC1CCCC1)CC3 (stereo not drawn) | 63%
O=c1c2c3c(sc2ncn1Cc1cccc2cccnc12)CC(NC1CCOCC1)CC3 (stereo not drawn) | 51%
COc1ccc2ccccc2c1Cn1cnc2sc3c(c2c1=O)CCC(NCc1ccc(Cl)cc1)C3 (stereo not drawn) | 40%
COc1ccccc1NC1CCc2c(sc3ncn(Cc4cccc(-c5ccccc5)c4)c(=O)c23)C1 (stereo not drawn) | 26%

Structure (SMILES) | inhibition
O=c1c2c3c(sc2ncn1Cc1ccccc1)CC(NCc1ccco1)CC3 (stereo not drawn) | 33%
COc1cccc(Cn2cnc3sc4c(c3c2=O)CCC(NCc2ccccc2)C4)c1 (stereo not drawn) | 64%
COc1ccccc1CCNC1CCc2c(sc3ncn(Cc4ccc5ccccc5c4)c(=O)c23)C1 (stereo not drawn) | 67%
O=c1c2c3c(sc2ncn1Cc1cccc2ccccc12)CC(NCc1ccccc1Cl)CC3 (stereo not drawn) | 46%
COc1ccccc1NC1CCc2c(sc3ncn(Cc4cccc5ccccc45)c(=O)c23)C1 (stereo not drawn) | 22%
O=c1c2c3c(sc2ncn1Cc1cccc2ccccc12)CC(Nc1ccc2c(c1)OCO2)CC3 (stereo not drawn) | 29%
O=c1c2c3c(sc2ncn1Cc1cccc(-c2ccccc2)c1)CC(NCc1ccc(Cl)cc1)CC3 (stereo not drawn) | 56%
COc1cccc(Cn2cnc3sc4c(c3c2=O)CCC(NCc2ccccc2OC)C4)c1 (stereo not drawn) | 64%
O=c1c2c3c(sc2ncn1Cc1cccc2ccccc12)CC(NCCN1CCCC1)CC3 (stereo not drawn) | 56%
COc1ccccc1CNC1CCc2c(sc3ncn(Cc4cccc5ccccc45)c(=O)c23)C1 (stereo not drawn) | 60%
COc1ccccc1CNC1CCc2c(sc3ncn(Cc4ccccc4)c(=O)c23)C1 (stereo not drawn) | 46%
COCCNC1CCc2c(sc3ncn(Cc4cccc(-c5ccccc5)c4)c(=O)c23)C1 (stereo not drawn) | 70%
Cc1ccc(NC2CCc3c(sc4ncn(Cc5ccc6ccccc6c5)c(=O)c34)C2)cc1 (stereo not drawn) | 29%
O=c1c2c3c(sc2ncn1Cc1cccc(-c2ccccc2)c1)CC(NCc1ccccc1F)CC3 (stereo not drawn) | 43%
COc1cccc(Cn2cnc3sc4c(c3c2=O)CCC(NCc2ccco2)C4)c1 (stereo not drawn) | 33%
COc1cccc(CNC2CCc3c(sc4ncn(Cc5cccc6cccnc56)c(=O)c34)C2)c1 (stereo not drawn) | 78%
O=c1c2c3c(sc2ncn1Cc1cccc2ccccc12)CC(NC1CCCC1)CC3 (stereo not drawn) | 61%
COc1cccc(Cn2cnc3sc4c(c3c2=O)CCC(NCc2ccccn2)C4)c1 (stereo not drawn) | 18%
O=c1c2c3c(sc2ncn1Cc1cccc2ccccc12)CC(Nc1ccc(F)cc1)CC3 (stereo not drawn) | 50%
